Source: ChEMBL document CHEMBL1141789, “Minutosides A and B, antifungal sulfated steroid xylosides from the patagonian starfish Anasterias minuta” (2005)
Activity calls are given as the source filed them. The rule behind the calls is not given here.

Experiments:
Cladosporium cucumerinum [1] = test: Antifungal activity against Cladosporium cucumerinum at 20 to 60 ug/spot after 2 to 3 days; type: functional
Outline: (§1)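 TLC bioautography: geometric dilutions made from freshly prepared stocks (1-10 mg mL^-1) in a suitable solvent, 10 µL spotted per TLC plate. Plates then sprayed with C. cucumerinum (DSM 62122) or A. flavus (BAFC 589) suspended in nutritive medium, incubated 2-3 days in a moist glass box. Read-out: diameter (mm) of clear inhibition zones against dark gray background; benomyl reference.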

Aspergillus flavus [2] = test: Antifungal activity against Aspergillus flavus at 5 to 10 ug/spot after 2 to 3 days; type: functional; outline: as §1
Cladosporium cucumerinum [3] = test: Antifungal activity against Cladosporium cucumerinum at 10 ug/spot after 2 to 3 days; type: functional, organism-based; outline: as §1
Cladosporium cucumerinum [4] = test: Antifungal activity against Cladosporium cucumerinum at 10 to 60 ug/spot after 2 to 3 days; type: functional; outline: as §1
Aspergillus flavus [5] = test: Antifungal activity against Aspergillus flavus at 20 to 60 ug/spot after 2 to 3 days; type: functional; outline: as §1
Cladosporium cucumerinum [6] = test: Antifungal activity against Cladosporium cucumerinum at 5 ug/spot after 2 to 3 days; type: functional
Outline: (§2)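 TLC bioautography. Geometric dilutions were made from freshly prepared stock solutions (1-10 mg mL^-1) in a suitable solvent and spotted onto TLC plates. The read-out was the diameter (mm) of clear inhibition zones against a dark grey background.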

Aspergillus flavus [7] = test: Antifungal activity against Aspergillus flavus at 5 ug/spot after 2 to 3 days; type: functional; outline: as §2

CC(C)[C@H](/C=C/[C@@H](C)[C@H]1C[C@@H](O)[C@@H]2[C@]1(C)CC[C@@H]1[C@@]3(C)CC[C@H](O)C[C@@H]3[C@@H](O)C[C@]12O)O[C@@H]1OC[C@@H](O)[C@H](O)[C@H]1O
Activity (Cladosporium cucumerinum [1]): inactive
Activity (Aspergillus flavus [2]): inactive
Activity (Cladosporium cucumerinum [3]): inactive
Activity (Cladosporium cucumerinum [4]): inactive
Activity (Aspergillus flavus [5]): inactive

CC(C)[C@H](CC[C@@H](C)[C@H]1C[C@@H](O)[C@@H]2[C@]1(C)CC[C@@H]1[C@@]3(C)CC[C@H](O)C[C@@H]3[C@@H](O)C[C@]12O)O[C@@H]1OC[C@@H](O)[C@H](O)[C@H]1O
Activity (Cladosporium cucumerinum [1]): inactive
Activity (Aspergillus flavus [2]): inactive
Activity (Cladosporium cucumerinum [3]): inactive
Activity (Cladosporium cucumerinum [4]): inactive
Activity (Aspergillus flavus [5]): inactive

CCCCNC(=O)n1c(NC(=O)OC)nc2ccccc21 [BENOMYL]
inhibition zone (IZ) (Cladosporium cucumerinum [6]): 15 mm
inhibition zone (IZ) (Aspergillus flavus [7]): 14 mm

CC(C)[C@H](/C=C/[C@@H](C)[C@H]1C[C@@H](O)[C@@H]2[C@]1(C)CC[C@@H]1[C@@]3(C)CC[C@H](OS(=O)(=O)[O-])C[C@@H]3[C@@H](O)C[C@]12O)O[C@@H]1OC[C@@H](O)[C@H](O)[C@H]1O.[Na+] [MINUTOSIDE A]
inhibition zone (IZ) (Aspergillus flavus [2]): 5 mm
inhibition zone (IZ) (Cladosporium cucumerinum [4]): 7 mm
inhibition zone (IZ) (Aspergillus flavus [5]): 5 mm

C[C@H](/C=C/[C@@H](C)[C@H]1C[C@@H](O)[C@@H]2[C@]1(C)CC[C@@H]1[C@@]3(C)CC[C@H](O[C@@H]4OC[C@@H](O)[C@H](O)[C@H]4O)C[C@@H]3[C@@H](O)C[C@]12O)[C@H](C)C(=O)NCCS(=O)(=O)[O-].[Na+] [MINUTOSIDE B]
inhibition zone (IZ) (Cladosporium cucumerinum [1]): 3 mm
Activity (Aspergillus flavus [2]): inactive
Activity (Cladosporium cucumerinum [3]): inactive
inhibition zone (IZ) (Aspergillus flavus [5]): 5 mm

CC(C)[C@H](CC[C@@H](C)[C@H]1C[C@@H](O)[C@@H]2[C@]1(C)CC[C@@H]1[C@@]3(C)CC[C@H](OS(=O)(=O)O)C[C@@H]3[C@@H](O)C[C@]12O)O[C@@H]1OC[C@@H](O)[C@H](O)[C@H]1O [PYCNOPODIOSIDE B]
inhibition zone (IZ) (Aspergillus flavus [2]): 5 mm
inhibition zone (IZ) (Cladosporium cucumerinum [4]): 7 mm
inhibition zone (IZ) (Aspergillus flavus [5]): 5 mm
